TRPC6 activator: mouse TRPC6 channel activators, primary screen, cell-based, HEK293, membrane potential dye. B-score at 10 µM. AID 2550, 2010. actives 0.13% (n = 310,000). HEK293-TRPC6 membrane potential dye fluorescence; hits give high values;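 active = B-score of the integrated fluorescence ratio above library mean plus 3 SD, and starting fluorescence ratio within library mean plus 5 SD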;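 note: higher score means more depolarization so channel activation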
TRPC4 potent: positive allosteric modulators of TRPC4, primary screen, cell-based, mouse TRPC4beta, HEK293 mu-opioid, Fluo-4 calcium; Short transient receptor potential channel 4 (Mus musculus), Q9QUQ5; DAMGO EC20, Fluo-4 Ca2+ flux; hits give high values; B-score at 10 µM; actives 0.42% (n = 310,000); AID 2227, 2009;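 active = B-score of calcium response area above 5 SD of library B-scores, with initial fluorescence ratio within 5 SD of library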
Pemphigus Ab inh: inhibitors of pemphigus antibody binding to DSG3, primary screen, biochemical, bead-based, flow cytometry, scFv-GFP; actives 0.48% (n = 310,000); DSG3-coupled beads, scFv-anti-DSG3-GFP binding; hits give low values; binding (percent of control), % at 10 µM;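 active = binding more than 3 SD below its plate's average and above zero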;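 note: hits lower antibody fragment binding to DSG3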
TRPC6 inh: mouse TRPC6 channel inhibitors, primary screen, cell-based, HEK293, membrane potential dye; ACh-evoked depolarization; hits give low values; B-score at 10 µM; Short transient receptor potential channel 6 (Mus musculus), Q61143; AID 2553, 2010; actives 1.1% (n = 310,000);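 active = B-score under library mean minus 3 SD, initial fluorescence not abnormally high, positive integrated signal ratio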;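 note: B-score derived from integrated fluorescence ratio over the kinetic read; more negative B-score means stronger inhibition of depolarization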
TRPC4 inh: inhibitors of mouse TRPC4 channel, primary screen, Fluo4 calcium, HEK293 TRPC4beta/mu-opioid cells. Short transient receptor potential channel 4 (Mus musculus), Q9QUQ5. DAMGO-evoked Fluo4 calcium flux; hits give low values. B-score at 10 µM. actives 0.39% (n = 300,000). AID 2247, 2010;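 active = B-score over 3 SD under the library average, no early fluorescence shift, positive overall ratio signal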
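Signal: kinetic Fluo4 fluorescence imaging of calcium influx. Material: stable TRPC4beta/mu-opioid receptor HEK293 cells. Probe or stimulus: DAMGO in two steps, submaximal then maximal.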
TRPC4 act: activators of mouse TRPC4 channel, primary screen, Fluo4 calcium, HEK293 TRPC4beta/mu-opioid cells; Short transient receptor potential channel 4 (Mus musculus), Q9QUQ5; Fluo4 calcium fluorescence; hits give high values; B-score at 10 µM; actives 0.49% (n = 310,000); AID 2237, 2010;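 active = B-score above 5 SD of library B-scores, and initial fluorescence ratio not above library mean plus 5 SD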;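 note: positive B-score marks a calcium rise read as TRPC4 activation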
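system = HEK293 cells stably co-expressing mouse TRPC4beta and mu-opioid receptor | schedule = Fluo4 dye loading 45 min at room temperature, 110 s recording | measure = B-scored integrated calcium fluorescence ratio | signal = Fluo4 calcium-sensitive dye fluorescence, kinetic, 1 Hz baseline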
Hits are given with their value; – = inactive; · = no result given. The list is not random: actives were taken first. Their share in the collection is about 2.5%.

SMILES | TRPC6 activator | TRPC4 potent | Pemphigus Ab inh | TRPC6 inh | TRPC4 inh | TRPC4 act
Cc1cccc(/C=N/NC(=O)c2cc(Br)ccc2O)n1 | – | 65 | – | – | – | –
CCC(C)[C@H](Nc1nc(-c2ccccc2)nc2c1oc1ccccc12)C(=O)O (some centres not stated) | – | – | – | – | -6 | –
Cc1ccc(S(=O)(=O)N2CCC(C(=O)OCC(=O)N3CCC(C)CC3)CC2)cc1C | – | – | – | – | – | –
COc1ccc(-n2c(-c3ccc(Br)cc3)c[n+]3c2CCCCC3)cc1 | – | – | – | – | -6 | –
CC1CC2=C(NC(=S)NC2c2cccc(F)c2)/C(=C/c2cccc(F)c2)C1 (configuration not stated) | – | – | – | – | – | –
COc1ccc(NC(=O)CN(C)CC(=O)Nc2ccc(N3CCOCC3)cc2)c([N+](=O)[O-])c1 | – | – | 67 | – | – | –
CCOC(=O)c1cc2c(=O)n3ccccc3nc2n(Cc2ccco2)c1=NC(=O)c1cccnc1 | – | 11 | – | – | – | –
COC(=O)CC(N)c1ccc(Br)cc1 (configuration not stated) | – | – | – | – | – | –
CCC(CC)C1=NN2C(=N)/C(=C\c3cc(C)n(-c4cccc(C)c4)c3C)C(=O)N=C2S1 | – | – | 71.6 | – | – | –
O=C(Cc1cccs1)NNC(=S)NC(=O)c1ccc(F)c(F)c1 | – | – | – | – | – | 60
Nc1cccc(Oc2ccc3c(c2)C(=O)N(CCO)C3=O)c1 | · | · | – | · | · | ·
O=C(NNC1=C(C(=O)C(F)(F)F)CCC1)c1cccc(O)c1 | – | – | · | – | – | –
COc1nc(Nc2cccc(F)c2)nc(OC)n1 | – | – | – | – | – | –
O=[N+]([O-])c1ccc(C23CC4CC(CC(O)(C4)C2)C3)cc1 | – | – | · | – | -6 | –
Cc1oc(-c2ccccc2F)nc1CS(=O)(=O)CC(=O)NCCCN1CC(C)CC(C)C1 (configuration not stated) | – | – | – | – | – | 57
CN1C(=O)CCC2(c3ccccc3)CC=C(O)C=C12 (configuration not stated) | · | · | – | · | · | ·
Cc1ccc(CNc2ccc3c(c2)ncn3C)cc1 | – | – | · | – | – | –
CC1=CC(=O)C(C(C)C)=C/C1=N/OS(=O)(=O)c1ccccc1 | – | 21 | – | – | – | –
CN(c1cccc(NC(=O)c2ccc(N(C)S(=O)(=O)c3ccccc3)cc2)c1)S(C)(=O)=O | – | 11 | – | – | – | –
O=C(CCN1CCN(C/C=C/c2ccccc2)CC1)Nc1ccc(Cl)cc1 | – | – | – | – | – | –
COc1cc(NC(=O)COc2ccccc2Cl)ccc1NC(=O)c1cccs1 | – | – | 6.8 | – | – | –
Cc1ccc(C(=O)NN2C(=O)C3C(C2=O)C2C=CC3C23CC3)cc1 (configuration not stated) | – | – | – | – | – | –
Cc1ccc(-c2nc(NCCN(C)C)c3ccccc3n2)cc1 | – | – | – | – | – | –
O=[N+]([O-])c1ccc(-c2csc(N3CCc4ccccc4C3)n2)cc1 | – | – | – | – | – | –
COc1cc(/C=C2\SC(=S)N(NC(=O)c3ccccc3OC)C2=O)ccc1O | – | – | – | – | – | –
SMILES | TRPC6 activator | TRPC4 potent | Pemphigus Ab inh | TRPC6 inh | TRPC4 inh | TRPC4 act
NC(=O)Cc1ccc(C(=O)c2ccccc2F)s1 | – | – | – | – | – | –
Cc1oc(-c2ccccc2Cl)nc1CS(=O)CC(=O)NCc1ccc(Cl)cc1 (configuration not stated) | – | – | – | – | – | –
CCN(Cc1ccncc1)C(=S)Nc1ccccc1 | – | – | – | – | – | –
CC1(C)CC(=O)C(C(O)c2ccccc2)C(C)(C)N1 (configuration not stated) | – | – | 72 | – | – | –
Cc1ccc(NS(=O)(=O)c2ccc(C)c(NC(=S)NCCN3CCOCC3)c2)c(C)c1 | · | · | – | · | · | ·
COc1ccc2c(C)c(CCC(=O)NCCCN3CCCC3=O)c(=O)oc2c1C | – | – | – | – | -6 | –
Cc1cc(C(=O)CN2C(=O)NC(C)(c3cc(F)ccc3F)C2=O)c(C)n1C1CC1 (configuration not stated) | · | · | – | · | · | ·
O=C1CN=C(Nc2cccc(C(F)(F)F)c2)N1C1CCCC1 | – | – | – | – | -6 | –
CC(O)(C#CCN1CCCCC1)c1ccccc1 (configuration not stated) | – | – | – | – | – | –
Cc1cccc(NNC(=O)c2c(F)cccc2Cl)c1 | – | – | – | – | – | –
C#Cc1ccc(CN2CCN(CCc3ccccc3)C(CCO)C2)cc1 (configuration not stated) | – | – | – | – | – | 43
CCCn1c(=NC(=O)CCS(=O)(=O)c2ccccc2)sc2cc(S(N)(=O)=O)ccc21 | – | – | – | – | – | –
COc1ccc(-c2[nH]c(-c3ccc(Cl)cc3)nc2SCC(=O)Nc2nccs2)cc1 | – | – | 73 | – | – | –
CCCn1c(=O)c(C(=O)NCC2CCCO2)c(O)c2ccccc21 (configuration not stated) | – | 16 | – | – | – | –
CCOc1ccc(C(=O)N[C@H](C(=O)Nc2ccc(S(=O)(=O)Nc3nccs3)cc2)C(C)C)cc1 | · | · | – | · | · | ·
COc1cc(C2=NOC(C(=O)Nc3ccc(C(C)=O)cc3)C2)cc(OC)c1OC (configuration not stated) | – | – | 79 | – | – | –
COCc1cc(CN2CCCC(C(=O)c3cccc(C(F)(F)F)c3)C2)ccc1OC (configuration not stated) | – | – | – | – | – | –
CCCCCC(=O)N1CCCCC1 | – | – | – | – | – | –
COc1ccc(C(CNC(=O)c2cncc(Br)c2)N(C)C)cc1 (configuration not stated) | – | – | – | – | · | –
CCn1nc(C)c(CN2CCCC(CO)(Cc3cccc(Cl)c3)C2)c1C (configuration not stated) | – | – | – | – | -6 | –
CC[C@H](NC(=O)c1c(C)c(-c2ccccc2)nc2ccccc12)c1ccccc1 | 13 | – | – | – | – | –
Cn1c(=O)c2c(nc(SCc3cccnc3)n2Cc2ccc(F)cc2)n(C)c1=O | – | – | – | – | -5 | –

Source: PubChem BioAssay (several laboratories)
